Assay results reported in ChEMBL document CHEMBL1124727, “Neuronal mapping of the heart with 6-[18F]fluorometaraminol” (1990).

Key:
Canis familiaris [1] = assay: Tissue concentration in dog left ventricle to blood ratio 24 hr after iv administration; format: functional, Canis lupus familiaris
Method in brief: (§1)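 Dogs (one to three per time point) received bolus cephalic vein injection of 92–100 μCi ³H tracer in 2.0 mL sterile acetate buffer pH 4.5; sacrificed 30 min or 24 h later by iv sodium pentobarbital. Duplicate organ samples oxidized and liquid-scintillation counted with background/efficiency correction; % kg dose/g ± SEM; heart ratio uses left ventricle/blood.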

Canis familiaris [2] = assay: (§2) Tissue concentration in dog left ventricle to blood ratio 0.5 hr after iv administration; format: functional, Canis lupus familiaris; method in brief: as §1
Canis familiaris [3] = assay: Tissue concentration in dog blood 0.5 hr after iv administration; format: functional, Canis lupus familiaris
Method in brief: (§3)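 Dogs given ³H tracer (92–100 μCi) as iv cephalic-vein bolus in 2.0 mL sterile acetate buffer pH 4.5; 1–3 dogs per time point. Killed 30 min (or 24 h) later by iv pentobarbital; duplicate tissue samples oxidized and liquid-scintillation counted with background and efficiency correction. Expressed as % kg dose/g; ratio = left ventricle to blood.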

Canis familiaris [4] = assay: Tissue concentration in dog lung 0.5 hr after iv administration; format: functional, Canis lupus familiaris; method in brief: as §1
Canis familiaris [5] = assay: Tissue concentration in dog lung 24 hr after iv administration; format: functional, Canis lupus familiaris; method in brief: as §1
Canis familiaris [6] = assay: Tissue concentration in dog heart 24 hr after iv administration; format: functional, Canis lupus familiaris; method in brief: as §1
Canis familiaris [7] = assay: Tissue concentration in dog liver 24 hr after iv administration; format: functional, Canis lupus familiaris; method in brief: as §1
Canis familiaris [8] = assay: Tissue concentration in dog liver 0.5 hr after iv administration; format: functional, Canis lupus familiaris; method in brief: as §3
Canis familiaris [9] = assay: Tissue concentration in dog heart 0.5 hr after iv administration; format: functional, Canis lupus familiaris; method in brief: as §1
Canis familiaris [10] = assay: Tissue concentration in dog blood 24 hr after iv administration; format: functional, Canis lupus familiaris; method in brief: as §1
Canis familiaris [11] = assay: Tissue concentration in dog spleen 24 hr after iv administration; format: functional, Canis lupus familiaris; method in brief: as §1
Canis familiaris [12] = assay: Tissue concentration in dog spleen 0.5 hr after iv administration; format: functional, Canis lupus familiaris; method in brief: as §1
Rattus norvegicus [13] = assay: Neuronal selectivity expressed as Concentration in left ventricle after iv administration in rat, pretreated with 6-hydroxydopamine (control = 5.38+/-0.39); format: functional, organism-based; conditions: Heart left ventricle
Rattus norvegicus [14] = assay: Neuronal selectivity expressed as Concentration in right ventricle after iv administration in rat, pretreated with 6-hydroxydopamine (control = 6.10+/-0.45); format: functional, organism-based; conditions: Heart right ventricle
Rattus norvegicus [15] = assay: Neuronal selectivity expressed as Concentration in spleen after iv administration in rat, pretreated with 6-hydroxydopamine (control = 1.88+/-0.25); format: functional, organism-based
Rattus norvegicus [16] = assay: Neuronal selectivity expressed as Concentration in right atrium after iv administration in rat, pretreated with 6-hydroxydopamine (control = 5.19+/-0.14); format: functional, organism-based; conditions: Cardiac atrium
Rattus norvegicus [17] = assay: Neuronal selectivity expressed as Concentration in left atrium after iv administration in rat, pretreated with 6-hydroxydopamine (control = 5.26+/-0.43); format: functional, organism-based; conditions: Cardiac atrium
Rattus norvegicus [18] = assay: Neuronal selectivity expressed as Concentration in blood after iv administration in rat, pretreated with 6-hydroxydopamine (control = 0.062+/-0.012); format: functional, organism-based
Rattus norvegicus [19] = species: Rattus norvegicus; assay: Percent change in thallium-201 concentration in spleen of sympathectomized rat, pretreated with 6-hydroxydopamine; format: functional
Rattus norvegicus [20] = species: Rattus norvegicus; assay: Percente change in thallium-201 concentration in left atrium of sympathectomized rat, pretreated with 6-hydroxydopamine; format: functional, Cardiac atrium
Method in brief: (§4)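 Female Sprague-Dawley rats (200–300 g) given 6-hydroxydopamine HBr 100 mg/kg ip, freshly made in saline, 5 days before tracer; controls got vehicle. Thallium-201 (23–28 μCi) iv via femoral vein; decapitated 90 min later; tissue radioactivity counted; N = 6. Value is % change in treated versus control tissue concentration.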

Rattus norvegicus [21] = species: Rattus norvegicus; assay: Percent change in [3H]metaraminol concentration in right ventricle of sympathectomized rat, pretreated with 6-hydroxydopamine
Rattus norvegicus [22] = species: Rattus norvegicus; assay: Percent change in [3H]metaraminol concentration in blood of sympathectomized rat, pretreated with 6-hydroxydopamine
Rattus norvegicus [23] = species: Rattus norvegicus; assay: Percent change in thallium-201 concentration in left ventricle of sympathectomized rat, pretreated with 6-hydroxydopamine; format: functional, Heart left ventricle
Method in brief: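 Blood-perfusion check in rats under same 6-hydroxydopamine protocol (100 mg/kg ip, 5 days before tracer): thallium-201 23–28 μCi iv via femoral vein, decapitation 90 min later, N = 6; percent change in tissue radioactivity of treated versus control rats.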

Rattus norvegicus [24] = species: Rattus norvegicus; assay: Percent change in thallium-201 concentration in right atrium of sympathectomized rat, pretreated with 6-hydroxydopamine; format: functional, Cardiac atrium; method in brief: as §4
Rattus norvegicus [25] = species: Rattus norvegicus; assay: Percentage change in thallium-201 in spleen of sympathectomized rat, pretreated with 6-hydroxydopamine; format: functional; method in brief: as §4
Canis familiaris [26] = assay: as §2; format: functional, Canis lupus familiaris; method in brief: as §3; remark: listed apart in the source
Rattus norvegicus [27] = species: Rattus norvegicus; assay: Percentage change in thallium-201 in right ventricle of sympathectomized rat, pretreated with 6-hydroxydopamine; format: functional, Heart right ventricle; method in brief: as §4
Rattus norvegicus [28] = species: Rattus norvegicus; assay: Percentage change in thallium-201 in blood of sympathectomized rat, pretreated with 6-hydroxydopamine; format: functional; method in brief: as §4
Rattus norvegicus [29] = species: Rattus norvegicus; assay: Percentage change in thallium-201 in left ventricle of sympathectomized rat, pretreated with 6-hydroxydopamine; format: functional, Heart left ventricle; method in brief: as §4

Structure (SMILES) | [3H] concentration (Canis familiaris [1]) | [3H] concentration (Canis familiaris [2]) | [3H] concentration (Canis familiaris [3]) [% kg dose g-1] | [3H] concentration (Canis familiaris [4]) [% kg dose g-1] | [3H] concentration (Canis familiaris [5]) [% kg dose g-1] | [3H] concentration (Canis familiaris [6]) [% kg dose g-1] | [3H] concentration (Canis familiaris [7]) [% kg dose g-1] | [3H] concentration (Canis familiaris [8]) [% kg dose g-1] | [3H] concentration (Canis familiaris [9]) [% kg dose g-1] | [3H] concentration (Canis familiaris [10]) [% kg dose g-1] | [3H] concentration (Canis familiaris [11]) [% kg dose g-1] | [3H] concentration (Canis familiaris [12]) [% kg dose g-1] | Change (Rattus norvegicus [20]) [%] | Change (Rattus norvegicus [24]) [%] | also measured
C[C@H](N)[C@H](O)c1cccc(O)c1 (stereo in doubt; form 1) [METARAMINOL] | 74 | 18 | 0.03 | 0.2 | 0.03 | 0.59 | 0.13 | 0.42 | 0.55 | 0.008 | 0.5 | 0.81 |  |  | 
C[C@H](N)[C@H](O)c1cccc(O)c1 (stereo in doubt; form 2) |  |  |  |  |  |  |  |  |  |  |  |  |  |  | Concentration (Rattus norvegicus [13]): 1.05 % dose g-1; Concentration (Rattus norvegicus [14]): 1.32 % dose g-1; Concentration (Rattus norvegicus [15]): 0.46 % dose g-1; Concentration (Rattus norvegicus [16]): 0.86 % dose g-1; Concentration (Rattus norvegicus [17]): 0.75 % dose g-1; Concentration (Rattus norvegicus [18]): 0.158 % dose g-1
C[C@H](N)[C@H](O)c1cccc(O)c1 (stereo in doubt; form 2) [METARAMINOL] | 57 | 24 |  | 0.13 | 0.05 | 0.51 | 0.17 |  | 0.72 | 0.009 | 0.73 | 0.88 | -86 | -83 | Change (Rattus norvegicus [19]): -76%; Change (Rattus norvegicus [21]): -80%; Change (Rattus norvegicus [22]): 155%; Change (Rattus norvegicus [23]): -86%
[3H][C@](O)(CN)c1ccc(O)c(O)c1 [[3H]NOREPINEPHRINE] | 9 |  | 0.04 | 0.18 | 0.03 | 0.16 | 0.09 | 0.27 | 0.74 | 0.017 | 0.52 | 0.81 | -92 | -94 | Change (Rattus norvegicus [25]): -71%; [3H] concentration (Canis familiaris [26]): 19; Change (Rattus norvegicus [27]): -92%; Change (Rattus norvegicus [28]): -20%; Change (Rattus norvegicus [29]): -85%
